The target in one experiment is Cathepsin D (Homo sapiens, UniProt P07339). In words: Inhibition of human cathepsin D using DABCYL-Glu-Arg-Nle-Phe-Leu-Ser-Phe-Pro-EDANS as substrate preincubated for 30 mins followed by substrate addition and measured every min for 8 to 15 mins by FRET assay.
The target of a further experiment is Plasmepsin 4 (Plasmodium falciparum, UniProt Q17SB2). In words: Inhibition of Plasmodium falciparum plasmepsin 4 using DABCYL-Glu-Arg-Nle-Phe-Leu-Ser-Phe-Pro-EDANS as substrate preincubated for 30 mins followed by substrate addition and measured every min for 8 to 15 mins by FRET assay.
Plasmepsin 4, sequence (Q17SB2 whole entry): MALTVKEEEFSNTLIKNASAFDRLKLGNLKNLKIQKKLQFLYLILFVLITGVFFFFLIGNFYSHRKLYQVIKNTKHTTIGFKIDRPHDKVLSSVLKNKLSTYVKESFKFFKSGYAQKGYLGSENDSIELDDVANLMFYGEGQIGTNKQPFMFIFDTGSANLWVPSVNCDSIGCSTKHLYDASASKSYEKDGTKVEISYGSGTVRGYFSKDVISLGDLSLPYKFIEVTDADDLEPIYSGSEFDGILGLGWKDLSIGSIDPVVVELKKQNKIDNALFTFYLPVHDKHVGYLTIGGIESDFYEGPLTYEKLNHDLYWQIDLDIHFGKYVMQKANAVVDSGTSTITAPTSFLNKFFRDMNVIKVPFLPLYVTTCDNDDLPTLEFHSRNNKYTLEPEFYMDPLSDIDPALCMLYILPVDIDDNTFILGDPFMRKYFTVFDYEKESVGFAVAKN
Another experiment has as its target Plasmepsin I (Plasmodium falciparum, UniProt P39898). In words: Inhibition of Plasmodium falciparum plasmepsin 1 using DABCYL-Glu-Arg-Nle-Phe-Leu-Ser-Phe-Pro-EDANS as substrate preincubated for 30 mins followed by substrate addition and measured every min for 8 to 15 mins by FRET assay.
The next experiment concerns the target Plasmepsin II (Plasmodium falciparum, UniProt P46925). Kind of experiment: Inhibition of Plasmodium falciparum plasmepsin 2 using DABCYL-Glu-Arg-Nle-Phe-Leu-Ser-Phe-Pro-EDANS as substrate preincubated for 30 mins followed by substrate addition and measured every min for 8 to 15 mins by FRET assay.
In experiment [1] the target is Plasmepsin X (Plasmodium falciparum (isolate 3D7)) (UniProt Q8IAS0). Kind of experiment: Inhibition of Plasmodium falciparum plasmepsin 10-mediated SUB1 maturation and egress assessed as enrichment of SUB1 p54 form level at 10 nM after 8 hrs by Western blot analysis. The method, boiled down:
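Synchronous cultures of immature intracellular parasites were exposed for ~8 h to compound at 10 nM. Controls were vehicle (DMSO, 1% v/v) and a cGMP-dependent protein kinase inhibitor at 2 μM. Parasite extracts were analysed by Western blot with anti-SUB1 antibody, scoring the p54 and p47 forms.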
On the technique in general: Immunoblotting shows a protein as a band on a membrane.

For the next experiment, the system named is Plasmodium falciparum. Kind of experiment: Antimalarial activity against blood stage form of Plasmodium falciparum 3D7 infected in erythrocytes after 96 hrs by SYBR Green I dye-based spectrophotometric analysis. The format is functional, organism-based. The settings on record: 3D7, 96 h. The method, boiled down: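 P. falciparum blood-stage growth was read by SYBR Green fluorescence after a 96 h incubation (2 erythrocytic cycles). EC50 values came from triplicate samples in 2 separate biological assays, with a reference inhibitor as positive control.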

The target in experiment [2] is Plasmepsin X (Plasmodium falciparum (isolate 3D7)) (UniProt Q8IAS0). In words: Inhibition of Plasmodium falciparum plasmepsin 10-mediated SUB1 maturation and egress assessed as reduction in SERA5 P50 level at 10 nM by Western blot analysis.
Plasmepsin X (Plasmodium falciparum (isolate 3D7)), sequence (Q8IAS0 whole entry): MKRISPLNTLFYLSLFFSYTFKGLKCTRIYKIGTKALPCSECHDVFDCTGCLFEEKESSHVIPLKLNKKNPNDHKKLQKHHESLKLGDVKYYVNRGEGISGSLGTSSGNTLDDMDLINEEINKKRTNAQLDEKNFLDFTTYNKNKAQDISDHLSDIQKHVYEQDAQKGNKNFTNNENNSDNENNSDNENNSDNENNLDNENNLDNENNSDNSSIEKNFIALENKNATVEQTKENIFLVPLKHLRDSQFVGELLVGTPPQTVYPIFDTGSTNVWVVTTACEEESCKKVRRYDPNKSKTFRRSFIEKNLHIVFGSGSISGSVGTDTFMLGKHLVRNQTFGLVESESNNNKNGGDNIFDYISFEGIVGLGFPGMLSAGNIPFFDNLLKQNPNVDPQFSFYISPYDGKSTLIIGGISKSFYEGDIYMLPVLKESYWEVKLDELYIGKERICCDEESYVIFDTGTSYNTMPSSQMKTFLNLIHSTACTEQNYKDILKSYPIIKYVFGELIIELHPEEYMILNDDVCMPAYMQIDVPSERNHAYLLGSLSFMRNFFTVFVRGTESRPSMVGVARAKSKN

Activity calls are given as the source filed them. The rule behind the calls is not given here.

Plasmepsin I, sequence (P39898 whole entry): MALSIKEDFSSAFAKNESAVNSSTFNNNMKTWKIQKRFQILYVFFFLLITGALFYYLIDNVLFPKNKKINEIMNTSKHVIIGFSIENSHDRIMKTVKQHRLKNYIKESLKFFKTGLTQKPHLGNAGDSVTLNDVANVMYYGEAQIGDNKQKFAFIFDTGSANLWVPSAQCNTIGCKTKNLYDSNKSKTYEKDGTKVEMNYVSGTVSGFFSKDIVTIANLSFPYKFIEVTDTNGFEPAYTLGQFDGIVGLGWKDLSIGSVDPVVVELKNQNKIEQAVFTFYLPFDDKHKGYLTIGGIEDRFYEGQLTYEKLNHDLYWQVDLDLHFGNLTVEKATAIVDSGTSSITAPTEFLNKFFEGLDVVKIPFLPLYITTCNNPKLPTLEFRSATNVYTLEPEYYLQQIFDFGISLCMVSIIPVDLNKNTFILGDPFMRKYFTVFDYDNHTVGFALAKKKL
Cathepsin D, sequence (P07339 65-162 limits assumed): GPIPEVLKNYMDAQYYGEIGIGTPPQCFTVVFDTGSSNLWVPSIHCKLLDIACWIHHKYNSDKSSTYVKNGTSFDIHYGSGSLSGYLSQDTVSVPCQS
Cathepsin D, sequence (P07339 169-412 limits assumed): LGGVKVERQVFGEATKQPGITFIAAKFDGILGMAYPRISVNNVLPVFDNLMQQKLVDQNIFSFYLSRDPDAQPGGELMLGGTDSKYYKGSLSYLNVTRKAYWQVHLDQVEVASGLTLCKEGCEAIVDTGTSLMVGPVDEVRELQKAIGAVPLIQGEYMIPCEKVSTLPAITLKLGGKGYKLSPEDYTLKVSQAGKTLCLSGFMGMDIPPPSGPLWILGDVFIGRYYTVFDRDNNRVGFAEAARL
Plasmepsin II, sequence (P46925 whole entry): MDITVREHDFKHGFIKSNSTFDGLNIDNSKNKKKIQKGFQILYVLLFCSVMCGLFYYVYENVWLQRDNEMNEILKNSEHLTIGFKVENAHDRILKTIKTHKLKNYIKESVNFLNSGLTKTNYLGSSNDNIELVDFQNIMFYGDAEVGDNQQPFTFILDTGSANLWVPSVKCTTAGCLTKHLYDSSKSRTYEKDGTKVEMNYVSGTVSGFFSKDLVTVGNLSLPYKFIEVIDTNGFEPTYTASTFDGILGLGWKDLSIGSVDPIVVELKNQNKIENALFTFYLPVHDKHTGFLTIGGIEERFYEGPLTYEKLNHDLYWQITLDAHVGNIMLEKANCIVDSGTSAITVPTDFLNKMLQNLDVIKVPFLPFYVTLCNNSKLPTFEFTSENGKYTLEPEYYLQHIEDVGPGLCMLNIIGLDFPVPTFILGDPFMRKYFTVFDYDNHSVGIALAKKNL

On to `COc1cccc(C(C)(C)NC[C@@H](O)[C@H](Cc2ccccc2)NC(=O)c2cc(C(=O)N(CCC(F)(F)F)CCC(F)(F)F)cc(N3CCCCC3)c2)c1`, for which the figures for the IC50 against Cathepsin D and against Plasmepsin 4 were 120 nM and 210 nM, respectively.

Consider `COc1cccc(C(C)(C)NC[C@@H](O)[C@H](Cc2ccccc2)NC(=O)c2cc(C(=O)NCC(C)(C)O)cc(N3CCCCC3)c2)c1`, for which the 50% inhibitory concentration (IC50) (in general, the midpoint of a concentration-inhibition curve) was 1660 nM on Cathepsin D and 100 nM at Plasmepsin 4.

For the compound `CCCN(CCC)C(=O)c1cccc(C(=O)N[C@@H](Cc2ccccc2)[C@H](O)CNC(C)(C)c2cccc(OC)c2)c1`, the half-inhibitory concentration (IC50) against Cathepsin D worked out at 1150 nM; at Plasmepsin I it was 3100 nM; at Plasmepsin II, 1700 nM; against Plasmepsin 4, 58 nM. In addition, the inhibition result in experiment [1] and in experiment [2] was “Active” each time. Moreover, in the experiment with Plasmodium falciparum, the midpoint of the response, the EC50, lay at 0.3 nM.

As for `CCN(CC)C(=O)c1cc(C(=O)N[C@@H](Cc2ccccc2)[C@H](O)CNC(C)(C)c2cccc(OC)c2)cc(N2CCCCC2)c1`, the IC50 turned out to be 250 nM at Cathepsin D, 800 nM against Plasmepsin I, 160 nM at Plasmepsin II and 14 nM against Plasmepsin 4. In addition, the inhibition result in experiment [1] is “Active”. The EC50 (commonly the concentration at which the effect is half-maximal) in the experiment with Plasmodium falciparum came out at 1.5 nM.

For the compound `COc1cccc(C(C)(C)NC[C@@H](O)[C@H](Cc2ccccc2)NC(=O)c2cc(C(=O)NC(C)(C)CO)cc(N3CCCCC3)c2)c1`, the IC50 at Cathepsin D worked out at 1460 nM; against Plasmepsin 4, 120 nM.

Take `CCCN(CCC)C(=O)c1cc(C(=O)N[C@@H](Cc2ccccc2)[C@H](O)CNC(C)(C)c2cccc(OC)c2)cc(C(=O)N(CCC)CCC)c1`: the concentration for half-maximal inhibition (IC50) turned out to be 700 nM against Cathepsin D, 780 nM on Plasmepsin I, 270 nM against Plasmepsin II and 18 nM at Plasmepsin 4. This compound came in with an EC50 in the experiment with Plasmodium falciparum of 6 nM.

As for `COc1cccc(C(C)(C)NC[C@@H](O)[C@H](Cc2ccccc2)NC(=O)c2cc(C(=O)NCC3CC3)cc(N3CCCCC3)c2)c1`, the IC50 was found to be 760 nM against Cathepsin D, 1800 nM against Plasmepsin I, 500 nM against Plasmepsin II and 30 nM against Plasmepsin 4. The compound further yielded an EC50 in the experiment on Plasmodium falciparum of 1.8 nM.

On to `COc1cccc(C(C)(C)NC[C@@H](O)[C@H](Cc2ccccc2)NC(=O)c2cc(C(=O)N(CC(C)C)CC(C)C)cc(N3CCCCC3)c2)c1`, for which the IC50 was determined as 1300 nM on Cathepsin D and 500 nM against Plasmepsin 4.

Regarding `COc1cccc(C(C)(C)NC[C@@H](O)[C@H](Cc2ccccc2)NC(=O)c2cc(C(=O)NCCN(C)C)cc(N3CCCCC3)c2)c1`, the IC50 was determined as 4800 nM against Cathepsin D and 360 nM on Plasmepsin 4.

Consider `COc1cccc(C(C)(C)NC[C@@H](O)[C@H](Cc2ccccc2)NC(=O)c2cc(C(=O)NCCCO)cc(N3CCCCC3)c2)c1`, for which the IC50 on Cathepsin D is 2250 nM; on Plasmepsin 4, 93 nM.

On to `CCCN(CCC)C(=O)c1cc(F)cc(C(=O)N[C@@H](Cc2ccccc2)[C@H](O)CNC(C)(C)c2cccc(OC)c2)c1`, for which the IC50 turned out to be 1000 nM on Cathepsin D, 1100 nM against Plasmepsin I, 1100 nM against Plasmepsin II and 50 nM against Plasmepsin 4. In addition, the inhibition result in experiment [1] and in experiment [2] was “Active” throughout. This compound also came in with an EC50 in the experiment on Plasmodium falciparum of 1.5 nM.

Take `CCCN(CCC)C(=O)c1cc(C(=O)N[C@@H](Cc2ccccc2)[C@H](O)CNC(C)(C)c2cccc(OC)c2)cc(C(F)(F)F)c1`: the values for the 50% inhibitory concentration (IC50) at Cathepsin D and against Plasmepsin 4 were 67 nM and 15 nM, respectively.

On to `COc1cccc(C(C)(C)NC[C@@H](O)[C@H](Cc2ccccc2)NC(=O)c2cc(C(=O)NCc3ccccc3)cc(N3CCCCC3)c2)c1`, for which the IC50 turned out to be 220 nM at Cathepsin D and 38 nM against Plasmepsin 4.

On to `COc1cccc(C(C)(C)NC[C@@H](O)[C@H](Cc2ccccc2)NC(=O)c2cc(C(=O)NCCC(F)(F)F)cc(N3CCCCC3)c2)c1`, for which the IC50 at Cathepsin D was found to be 580 nM; against Plasmepsin I, 2500 nM; on Plasmepsin II it was 2200 nM; against Plasmepsin 4 it was 24 nM. For the same compound, in the experiment with Plasmodium falciparum, the EC50 came to 2 nM.

With `COc1cccc(C(C)(C)NC[C@@H](O)[C@H](Cc2ccccc2)NC(=O)c2cc(C(=O)N(C)C)cc(N3CCCCC3)c2)c1`, the figures for the IC50 against Cathepsin D and on Plasmepsin 4 were 500 nM and 87 nM, respectively.

Consider `COCCN(CCOC)C(=O)c1cc(C(=O)N[C@@H](Cc2ccccc2)[C@H](O)CNC(C)(C)c2cccc(OC)c2)cc(N2CCCCC2)c1`, for which the IC50 against Cathepsin D turned out to be 100 nM; against Plasmepsin 4 it was 37 nM.

For `COc1cccc(C(C)(C)NC[C@@H](O)[C@H](Cc2ccccc2)NC(=O)c2cc(C(=O)NCCOC(C)(C)C)cc(N3CCCCC3)c2)c1`, the IC50 at Cathepsin D was 150 nM; against Plasmepsin 4, 31 nM.

In the case of `COc1cccc(C(C)(C)NC[C@@H](O)[C@H](Cc2ccccc2)NC(=O)c2cc(C(=O)NCC3CCCCC3)cc(N3CCCCC3)c2)c1`, the IC50 was found to be 150 nM on Cathepsin D and 90 nM on Plasmepsin 4.

Regarding `COc1cccc(C(C)(C)NC[C@@H](O)[C@H](Cc2ccccc2)NC(=O)c2cccc(C(=O)NCC(C)(C)C)c2)c1`, the half-inhibitory concentration (IC50) on Cathepsin D turned out to be 3800 nM; against Plasmepsin I, 5600 nM; on Plasmepsin II it was 7100 nM; against Plasmepsin 4, 76 nM. In the experiment with Plasmodium falciparum, this compound yielded an EC50 of 2 nM.

On to `CCCN(CCC)C(=O)c1cc(C#N)cc(C(=O)N[C@@H](Cc2ccccc2)[C@H](O)CNC(C)(C)c2cccc(OC)c2)c1`, for which the IC50 stood at 560 nM against Cathepsin D and 59 nM against Plasmepsin 4.

Take `COc1cccc(C(C)(C)NC[C@@H](O)[C@H](Cc2ccccc2)NC(=O)c2cccc(C(=O)NCCC(F)(F)F)c2)c1`: the IC50 came to 4900 nM on Cathepsin D, 10300 nM against Plasmepsin I, 10400 nM against Plasmepsin II and 150 nM against Plasmepsin 4. In addition, it took 6 nM to reach a half-maximal effect with Plasmodium falciparum (EC50).

With `CCCN(CCC)C(=O)c1cc(C)cc(C(=O)N[C@@H](Cc2ccccc2)[C@H](O)CNC(C)(C)c2cccc(OC)c2)c1`, the IC50 on Cathepsin D worked out at 210 nM; against Plasmepsin 4, 23 nM.

As for `COc1cccc(C(C)(C)NC[C@@H](O)[C@H](Cc2ccccc2)NC(=O)c2cc(C(=O)NCC(C)(C)C)cc(N3CCCCC3)c2)c1`, the IC50 at Cathepsin D amounted to 400 nM; on Plasmepsin I, 2000 nM; against Plasmepsin II, 850 nM; at Plasmepsin 4, 27 nM. This compound came in with an EC50 in the experiment with Plasmodium falciparum of 6 nM.

With `COc1cccc(C(C)(C)NC[C@@H](O)[C@H](Cc2ccccc2)NC(=O)c2cc(C(=O)N(CCO)CCO)cc(N3CCCCC3)c2)c1`, the values for the IC50 against Cathepsin D and against Plasmepsin 4 were 270 nM and 68 nM, respectively.

As to `COc1cccc(C(C)(C)NC[C@@H](O)[C@H](Cc2ccccc2)NC(=O)c2cc(C(=O)NCCO)cc(N3CCCCC3)c2)c1`, the results for the IC50 against Cathepsin D and on Plasmepsin 4 were 1420 nM and 210 nM, respectively.

With `COc1cccc(C(C)(C)NC[C@@H](O)[C@H](Cc2ccccc2)NC(=O)c2cc(C(=O)NCC(C)(C)OC)cc(N3CCCCC3)c2)c1`, the IC50 against Cathepsin D is 2100 nM; on Plasmepsin I it was 7400 nM; against Plasmepsin II it was 5400 nM; at Plasmepsin 4 it was 48 nM. In addition, in the experiment on Plasmodium falciparum, the response was half-maximal at 2 nM (EC50).

As to `COCCNC(=O)c1cc(C(=O)N[C@@H](Cc2ccccc2)[C@H](O)CNC(C)(C)c2cccc(OC)c2)cc(N2CCCCC2)c1`, the IC50 against Cathepsin D was 750 nM; against Plasmepsin 4, 50 nM.

In the case of `CCCN(CCC)C(=O)c1cc(Cl)cc(C(=O)N[C@@H](Cc2ccccc2)[C@H](O)CNC(C)(C)c2cccc(OC)c2)c1`, the IC50 at Cathepsin D amounted to 96 nM; at Plasmepsin 4, 8 nM.

These data come from ChEMBL document CHEMBL4330085, “Peptidomimetic plasmepsin inhibitors with potent anti-malarial activity and selectivity against cathepsin D” (Eur J Med Chem, 2019).
